Experimental data reported in ChEMBL document CHEMBL5678817, “FTBMT, a Novel and Selective GPR52 Agonist, Demonstrates Antipsychotic-Like and Procognitive Effects in Rodents, Revealing a Potential Therapeutic Agent for Schizophrenia” (J Pharmacol Exp Ther, 2017).
Calls of active or inactive are those of the source. The rule behind the calls is not given here.

Legend:
[1] = target: cAMP-dependent protein kinase (PKA) (Homo sapiens) (UniProt P22694+P17612+P22612); assay: Inhibition of Protein kinase A (unknown origin) at 10 uM relative to control; format: protein assay
Method in brief: (§1)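 Enzyme activity assays from the same 98-target biochemical panel. Single test concentration of 10 µM. Read-out is % inhibition of enzyme activity relative to control; negative percentages indicate activation of the enzyme.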

[2] = tested on: Mus musculus; assay: Antipsychotic activity in C57BL/6N mouse assessed as increase in c-fos positive cells in dorsomedial striatum at 30 mg/kg, po measured for 2 hrs by immunohistochemistry analysis; format: functional, organism-based
[3] = target: Small conductance calcium-activated potassium channel protein 2 (Homo sapiens) (UniProt Q9H2S1); assay: Inhibition of SKCA2 (unknown origin) at 10 uM relative to control
Chain of Small conductance calcium-activated potassium channel protein 2 (Homo sapiens) (Q9H2S1 whole entry): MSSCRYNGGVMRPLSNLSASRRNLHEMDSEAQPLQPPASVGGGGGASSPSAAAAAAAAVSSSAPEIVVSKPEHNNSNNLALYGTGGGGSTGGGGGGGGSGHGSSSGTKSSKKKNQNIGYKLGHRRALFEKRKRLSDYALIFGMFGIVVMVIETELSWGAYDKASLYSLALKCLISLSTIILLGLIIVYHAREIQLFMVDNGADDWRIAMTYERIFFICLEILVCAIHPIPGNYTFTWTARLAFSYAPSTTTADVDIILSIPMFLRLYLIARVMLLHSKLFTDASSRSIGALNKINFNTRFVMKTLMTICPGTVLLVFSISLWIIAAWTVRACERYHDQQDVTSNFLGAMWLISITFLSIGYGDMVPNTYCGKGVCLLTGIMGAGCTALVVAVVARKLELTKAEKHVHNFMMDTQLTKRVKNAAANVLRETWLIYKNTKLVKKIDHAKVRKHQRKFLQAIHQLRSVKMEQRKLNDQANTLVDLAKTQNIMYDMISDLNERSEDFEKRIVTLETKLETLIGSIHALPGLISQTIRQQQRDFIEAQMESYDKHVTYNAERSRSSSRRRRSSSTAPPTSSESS
Method in brief: (§2)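 Part of a 98-target external biochemical selectivity panel that used radioligand/receptor binding-type assays. Compound tested once at 10 µM. Results are reported as % inhibition versus control; negative values mean stimulation of receptor activity.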

[4] = tested on: Rattus norvegicus; assay: Pro-cognitive activity in Long-Evans rat assessed as increase in exploration time for novel object at 3 to 10 mg/kg, po measured after 3 mins by NORT test; format: functional, organism-based; details: dose 3-10 mg/kg
Method in brief: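 Male Long-Evans rats (7 weeks) were habituated to a 40 × 40 × 50 cm box for 10 min. The acquisition trial was 3 min with two identical objects. Oral dosing at 3 or 10 mg/kg followed immediately after acquisition. The 3-min retention trial, with one familiar and one novel object, ran 48 h later. Exploration was hand-scored by a blinded scorer, and NDI = novel/total × 100. n = 10.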

[5] = target: Alpha-1A adrenergic receptor (Homo sapiens) (UniProt P35348); assay: Inhibition of Adrenergic alpha1 receptor (unknown origin) at 10 uM relative to control
Chain of Alpha-1A adrenergic receptor (Homo sapiens) (P35348 whole entry): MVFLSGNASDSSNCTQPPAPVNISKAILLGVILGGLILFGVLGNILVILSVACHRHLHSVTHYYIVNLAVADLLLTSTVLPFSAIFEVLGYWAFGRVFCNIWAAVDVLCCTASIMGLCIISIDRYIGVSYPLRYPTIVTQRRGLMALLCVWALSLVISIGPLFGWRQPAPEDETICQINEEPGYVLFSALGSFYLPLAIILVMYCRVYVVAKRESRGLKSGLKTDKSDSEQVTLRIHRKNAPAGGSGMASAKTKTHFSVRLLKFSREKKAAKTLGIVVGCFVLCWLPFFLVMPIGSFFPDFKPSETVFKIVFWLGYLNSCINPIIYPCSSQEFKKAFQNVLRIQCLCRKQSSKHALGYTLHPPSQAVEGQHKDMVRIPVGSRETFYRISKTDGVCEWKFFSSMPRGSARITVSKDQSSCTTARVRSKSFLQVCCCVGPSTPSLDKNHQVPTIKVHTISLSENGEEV
Method in brief: (§3)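 Single-point screen at 10 μM across receptor, ion channel and enzyme binding or activity assays. Expressed as percent inhibition versus control; negative values denote stimulation.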

[6] = target: MAO-A (amine oxidase [flavin-containing] A) (Homo sapiens, UniProt P21397); assay: Inhibition of MAO-A (unknown origin) at 10 uM relative to control; method in brief: as §1
Chain of MAO-A (amine oxidase [flavin-containing] A) (P21397 whole entry): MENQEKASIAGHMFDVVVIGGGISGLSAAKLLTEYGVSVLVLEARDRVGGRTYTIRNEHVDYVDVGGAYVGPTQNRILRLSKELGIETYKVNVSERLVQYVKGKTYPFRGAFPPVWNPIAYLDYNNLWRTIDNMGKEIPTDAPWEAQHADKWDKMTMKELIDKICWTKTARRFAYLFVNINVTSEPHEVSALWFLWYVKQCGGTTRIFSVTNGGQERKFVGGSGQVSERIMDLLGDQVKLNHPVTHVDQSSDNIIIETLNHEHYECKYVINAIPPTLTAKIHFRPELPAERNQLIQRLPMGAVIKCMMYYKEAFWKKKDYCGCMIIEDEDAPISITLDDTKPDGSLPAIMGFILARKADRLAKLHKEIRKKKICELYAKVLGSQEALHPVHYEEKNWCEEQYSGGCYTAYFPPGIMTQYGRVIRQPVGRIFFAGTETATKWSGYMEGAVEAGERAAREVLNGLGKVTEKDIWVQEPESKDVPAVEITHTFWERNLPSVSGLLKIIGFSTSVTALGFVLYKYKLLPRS

[7] = target: Glutamate [NMDA] receptor (Homo sapiens) (UniProt Q05586+Q12879+Q13224+O15399+O60391+Q14957+Q8TCU5); assay: Inhibition of Glutamate NMDA receptor (unknown origin) at 10 uM in presence of phencyclidine to control; format: protein-complex assay; method in brief: as §2
[8] = tested on: Mus musculus; assay: Antipsychotic activity in C57BL/6N mouse assessed as increase in Arc mRNA expression at 3 to 100 mg/kg, po measured for 1 hr by qPCR analysis; format: functional, organism-based; details: dose 3-100 mg/kg
Method in brief: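 Mice dosed orally at 3–100 mg/kg or vehicle. Tissues taken 1 h post-dose, NAc shell and striatum dissected, frozen on dry ice. IEG mRNA quantified by qPCR (absolute or ΔΔCt); n = 5–6; mean ± SEM.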

[9] = target: Polyunsaturated fatty acid 5-lipoxygenase (Homo sapiens) (UniProt P09917); assay: Inhibition of […] (unknown origin) at 10 uM relative to control; method in brief: as §1
Chain of Polyunsaturated fatty acid 5-lipoxygenase (Homo sapiens) (P09917 whole entry): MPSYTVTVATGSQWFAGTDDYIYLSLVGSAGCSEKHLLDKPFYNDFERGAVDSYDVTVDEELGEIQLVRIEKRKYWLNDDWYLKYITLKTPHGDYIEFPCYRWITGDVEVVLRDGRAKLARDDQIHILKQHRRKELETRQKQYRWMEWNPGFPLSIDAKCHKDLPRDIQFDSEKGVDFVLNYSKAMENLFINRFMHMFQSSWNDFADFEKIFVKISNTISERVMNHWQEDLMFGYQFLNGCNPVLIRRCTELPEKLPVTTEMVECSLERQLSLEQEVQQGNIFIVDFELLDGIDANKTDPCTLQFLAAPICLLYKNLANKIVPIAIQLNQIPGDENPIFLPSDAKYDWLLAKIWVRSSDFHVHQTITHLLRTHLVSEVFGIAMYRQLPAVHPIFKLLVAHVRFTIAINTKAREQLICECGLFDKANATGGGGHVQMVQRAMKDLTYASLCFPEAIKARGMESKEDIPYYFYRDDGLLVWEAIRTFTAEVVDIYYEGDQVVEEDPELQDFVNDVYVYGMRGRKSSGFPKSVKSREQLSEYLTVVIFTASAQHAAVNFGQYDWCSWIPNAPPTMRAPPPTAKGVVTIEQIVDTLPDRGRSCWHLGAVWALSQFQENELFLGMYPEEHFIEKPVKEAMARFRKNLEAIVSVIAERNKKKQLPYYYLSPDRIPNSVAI

[10] = target: Nitric oxide synthase 1 (Homo sapiens) (UniProt P29475); assay: Inhibition of nNOS (unknown origin) at 10 uM relative to control
Chain of Nitric oxide synthase 1 (Homo sapiens) (P29475 whole entry): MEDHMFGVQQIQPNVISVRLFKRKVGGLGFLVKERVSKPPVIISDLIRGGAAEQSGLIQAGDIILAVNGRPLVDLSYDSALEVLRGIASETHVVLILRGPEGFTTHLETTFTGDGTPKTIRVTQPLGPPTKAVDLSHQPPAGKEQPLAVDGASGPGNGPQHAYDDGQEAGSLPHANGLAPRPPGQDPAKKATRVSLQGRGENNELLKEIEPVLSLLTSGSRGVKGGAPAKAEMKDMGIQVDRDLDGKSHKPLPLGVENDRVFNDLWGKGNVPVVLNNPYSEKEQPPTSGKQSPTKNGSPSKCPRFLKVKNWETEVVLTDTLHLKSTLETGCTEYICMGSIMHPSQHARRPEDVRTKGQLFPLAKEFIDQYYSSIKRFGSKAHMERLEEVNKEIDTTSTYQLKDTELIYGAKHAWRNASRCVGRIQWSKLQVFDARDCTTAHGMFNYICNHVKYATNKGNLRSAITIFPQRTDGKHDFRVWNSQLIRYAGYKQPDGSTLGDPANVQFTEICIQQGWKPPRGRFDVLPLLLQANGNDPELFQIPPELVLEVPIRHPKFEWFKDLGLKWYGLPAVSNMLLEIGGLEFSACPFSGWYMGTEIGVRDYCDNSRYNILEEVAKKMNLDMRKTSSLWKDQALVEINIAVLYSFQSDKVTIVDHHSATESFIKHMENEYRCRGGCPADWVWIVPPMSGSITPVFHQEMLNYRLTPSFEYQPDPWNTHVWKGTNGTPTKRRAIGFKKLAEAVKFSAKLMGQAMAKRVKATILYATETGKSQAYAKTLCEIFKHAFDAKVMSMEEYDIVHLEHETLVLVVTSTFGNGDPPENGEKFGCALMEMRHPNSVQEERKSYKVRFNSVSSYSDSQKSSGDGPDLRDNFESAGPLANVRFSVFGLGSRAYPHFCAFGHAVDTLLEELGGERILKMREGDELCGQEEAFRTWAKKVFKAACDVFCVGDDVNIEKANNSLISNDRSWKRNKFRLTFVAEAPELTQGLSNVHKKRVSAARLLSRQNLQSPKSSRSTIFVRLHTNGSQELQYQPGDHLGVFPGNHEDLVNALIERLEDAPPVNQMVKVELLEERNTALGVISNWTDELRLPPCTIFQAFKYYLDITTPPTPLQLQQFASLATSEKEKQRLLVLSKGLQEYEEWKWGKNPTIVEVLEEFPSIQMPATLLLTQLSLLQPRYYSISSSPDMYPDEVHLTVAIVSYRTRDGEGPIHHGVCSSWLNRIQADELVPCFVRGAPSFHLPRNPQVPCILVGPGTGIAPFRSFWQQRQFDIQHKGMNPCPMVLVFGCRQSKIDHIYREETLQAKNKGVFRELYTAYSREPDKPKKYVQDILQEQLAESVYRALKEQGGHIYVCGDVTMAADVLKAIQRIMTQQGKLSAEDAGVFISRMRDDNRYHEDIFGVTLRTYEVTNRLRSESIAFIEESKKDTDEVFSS
Method in brief: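 Binding and enzyme panel run by an outside contractor against receptors, ion channels and enzymes. Each assay used a single 10 μM test concentration, and results are expressed as percent inhibition. A negative value means stimulation of receptor activity or activation of enzyme activity.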

[11] = target: cAMP and cAMP-inhibited cGMP 3',5'-cyclic phosphodiesterase 10A (Homo sapiens) (UniProt Q9Y233); assay: Inhibition of PDE10A1 (unknown origin) at 10 uM relative to control; method in brief: as §1
Chain of cAMP and cAMP-inhibited cGMP 3',5'-cyclic phosphodiesterase 10A (Homo sapiens) (Q9Y233 whole entry): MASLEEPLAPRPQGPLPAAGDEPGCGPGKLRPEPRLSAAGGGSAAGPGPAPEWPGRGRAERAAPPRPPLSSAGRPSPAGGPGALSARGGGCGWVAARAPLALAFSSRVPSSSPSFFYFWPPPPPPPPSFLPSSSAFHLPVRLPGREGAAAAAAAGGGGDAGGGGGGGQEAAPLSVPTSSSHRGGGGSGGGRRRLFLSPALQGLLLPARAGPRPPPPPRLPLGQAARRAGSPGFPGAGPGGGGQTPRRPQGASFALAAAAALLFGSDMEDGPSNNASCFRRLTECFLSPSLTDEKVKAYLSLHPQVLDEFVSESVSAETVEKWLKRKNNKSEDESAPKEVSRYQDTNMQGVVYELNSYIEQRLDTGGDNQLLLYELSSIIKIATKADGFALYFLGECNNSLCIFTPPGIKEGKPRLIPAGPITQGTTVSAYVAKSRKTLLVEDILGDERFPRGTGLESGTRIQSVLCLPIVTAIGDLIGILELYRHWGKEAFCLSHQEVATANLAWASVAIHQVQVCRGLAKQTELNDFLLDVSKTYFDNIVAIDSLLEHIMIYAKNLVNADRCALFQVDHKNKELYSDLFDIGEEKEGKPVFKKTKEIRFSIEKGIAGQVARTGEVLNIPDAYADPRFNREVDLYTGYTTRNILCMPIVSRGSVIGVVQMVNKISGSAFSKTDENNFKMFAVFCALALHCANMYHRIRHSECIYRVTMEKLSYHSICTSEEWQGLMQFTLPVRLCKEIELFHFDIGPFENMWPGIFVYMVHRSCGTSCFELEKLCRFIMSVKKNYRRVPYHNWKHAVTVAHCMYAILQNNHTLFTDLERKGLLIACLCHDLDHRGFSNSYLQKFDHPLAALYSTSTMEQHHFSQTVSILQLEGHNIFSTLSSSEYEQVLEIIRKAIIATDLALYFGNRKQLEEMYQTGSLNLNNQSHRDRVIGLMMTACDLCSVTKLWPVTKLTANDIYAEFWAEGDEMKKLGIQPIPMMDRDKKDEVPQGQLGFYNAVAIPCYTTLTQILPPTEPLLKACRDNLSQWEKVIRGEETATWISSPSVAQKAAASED

[12] = target: Phosphodiesterase 4 (Homo sapiens) (UniProt P27815+Q08499+Q07343+Q08493); assay: Inhibition of PDE4 (unknown origin) at 10 uM relative to control; format: protein assay; method in brief: as §1
[13] = target: Voltage-gated L-type calcium channel (Homo sapiens, UniProt O60840+Q01668+Q13698+Q13936); assay: Inhibition of Calcium channel L-type (unknown origin) at 10 uM in presence of dihydropyridine relative to control; format: protein assay; details: probe dihydropyridine; method in brief: as §3

What does the source list for `Cc1cc(-n2nc(Cc3cc(F)cc(C(F)(F)F)c3)nc2C)ccc1C(N)=O` [TP-024]?
inhibition [1]: 17%; Activity [2]: Active; inhibition [3]: -1%; Activity [4]: Active; inhibition [5]: 3%; inhibition at 10 µM [6]: 6%; inhibition [7]: 4%; Activity [8]: Active; inhibition [9]: -5%; inhibition [10]: 11%; inhibition [11]: 0%; inhibition [12]: 6%; inhibition at 10 µM [13]: -2%
